Assay results published in ChEMBL document CHEMBL3779801, “Discovery of the Selective CYP17A1 Lyase Inhibitor BMS-351 for the Treatment of Prostate Cancer” (ACS Med Chem Lett, 2016).

Assays:
[1] = Oral bioavailability in cynomolgus monkey plasma at 4 mg/kg after 0.25 to 45 hrs by LC-MS/MS analysis; assay type: ADME, organism-based, Macaca fascicularis
Procedure, shortened: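 Oral bioavailability in cynomolgus monkey came from oral dosing of a solution formulation combined with a separate 2 mg/kg iv dose. Values are mean ± standard deviation.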

[2] = target: T1, Steroid 17-alpha-hydroxylase/17,20 lyase (Macaca fascicularis, UniProt Q2XVA1); assay: Selectivity ratio of cynomolgus monkey CYP17A1 hydroxylase activity using pregnenolone substrate to cynomolgus monkey CYP17A1 lyase activity using [3H]-hydroxypregnenolone substrate
T1 sequence (Q2XVA1 whole entry): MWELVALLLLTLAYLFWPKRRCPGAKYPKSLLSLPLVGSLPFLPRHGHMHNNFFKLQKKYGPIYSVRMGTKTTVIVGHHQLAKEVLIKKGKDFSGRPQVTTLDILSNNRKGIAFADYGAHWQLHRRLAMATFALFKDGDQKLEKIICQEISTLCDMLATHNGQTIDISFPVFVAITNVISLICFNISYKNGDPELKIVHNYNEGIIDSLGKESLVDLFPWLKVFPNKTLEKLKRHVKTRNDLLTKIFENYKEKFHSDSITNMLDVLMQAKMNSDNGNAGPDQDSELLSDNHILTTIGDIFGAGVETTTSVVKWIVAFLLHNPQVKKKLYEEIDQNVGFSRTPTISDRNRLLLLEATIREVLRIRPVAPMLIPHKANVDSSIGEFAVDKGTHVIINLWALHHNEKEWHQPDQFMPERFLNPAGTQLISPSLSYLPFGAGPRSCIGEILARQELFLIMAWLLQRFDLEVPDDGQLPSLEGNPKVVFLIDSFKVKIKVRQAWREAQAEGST
Procedure, shortened: (§1)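 Hydroxylase and lyase activities were run with different enzyme preparations, so the hydroxylase/lyase ratios are estimates.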

[3] = Inhibition of cynomolgus monkey CYP21A2 using hydroxy progesterone as substrate incubated for 120 mins by LC-MS method; set-up: species or system Macaca fascicularis
[4] = target: T2, Steroid 17-alpha-hydroxylase/17,20 lyase (Homo sapiens, UniProt P05093); assay: Selectivity ratio of human CYP17A1 hydroxylase activity expressed in Escherichia coli using pregnenolone substrate to human CYP17A1 lyase activity expressed in HEK293 cell microsomes using [3H]-hydroxypregnenolone substrate; procedure, shortened: as §1
T2 sequence (P05093 whole entry): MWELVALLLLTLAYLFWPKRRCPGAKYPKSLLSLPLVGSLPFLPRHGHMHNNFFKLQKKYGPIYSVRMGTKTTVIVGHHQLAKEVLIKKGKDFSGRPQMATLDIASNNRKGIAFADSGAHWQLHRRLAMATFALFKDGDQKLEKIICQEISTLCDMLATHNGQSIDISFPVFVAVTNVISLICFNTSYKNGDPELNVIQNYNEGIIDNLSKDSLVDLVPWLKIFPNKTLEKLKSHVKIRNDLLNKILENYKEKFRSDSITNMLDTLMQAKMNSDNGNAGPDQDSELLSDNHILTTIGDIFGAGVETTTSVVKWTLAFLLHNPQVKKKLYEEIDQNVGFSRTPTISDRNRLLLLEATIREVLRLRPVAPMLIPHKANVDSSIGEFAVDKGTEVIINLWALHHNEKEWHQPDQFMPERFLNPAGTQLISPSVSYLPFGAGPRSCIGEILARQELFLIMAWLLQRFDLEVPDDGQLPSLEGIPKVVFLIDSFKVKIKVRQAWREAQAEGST

[5] = Tmax in one day castrated cynomolgus monkey at 1.5 mg/kg, po bid; assay type: ADME, organism-based, Macaca fascicularis; conditions: male, in vivo
Procedure, shortened: (§2)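 Castrated cynomolgus monkeys were studied over one day with oral BID dosing at time 0 and 8 h. Plasma levels were sampled at set time points over 1–24 h and reported as average ± standard deviation in nM, n = 4.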

[6] = AUC in cynomolgus monkey plasma at 4 mg/kg, po after 0.25 to 45 hrs by LC-MS/MS analysis; assay type: ADME, organism-based, Macaca fascicularis; set-up: dose 4 mg/kg, time upper 45 hr, time lower 0.25 hr, route oral
Procedure, shortened: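 Cynomolgus monkeys were dosed orally from a solution formulation. Plasma parameters are given as mean ± standard deviation.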

[7] = Metabolic stability in human liver microsomes assessed as parent compound remaining at 0.5 uM incubated for 10 mins; assay type: ADME; conditions: read-out: Stability
Procedure, shortened: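 Compound at 0.5 μM was incubated with human, mouse or cynomolgus liver microsomes for 10 min.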

[8] = Tmax in one day castrated cynomolgus monkey at 1.5 mg/kg, po bid measured after second dose administered at 8 hrs; assay type: ADME, organism-based, Macaca fascicularis; conditions: male, in vivo; procedure, shortened: as §2
[9] = target: T1, Steroid 17-alpha-hydroxylase/17,20 lyase; assay: Inhibition of CYP17A1 in cynomolgus monkey using [3H]-pregnenolone as substrate incubated for 45 mins by scintillation proximity assay in presence of NADPH
[10] = target: T2, Steroid 17-alpha-hydroxylase/17,20 lyase; assay: Inhibition of CYP17A1 in human adrenal microsomes using [3H]-pregnenolone as substrate incubated for 90 mins by scintillation proximity assay in presence of NADPH; set-up: species or system Adrenal gland
[11] = target: T1, Steroid 17-alpha-hydroxylase/17,20 lyase; assay: Inhibition of CYP17A1 in cynomolgus monkey adrenal microsomes using [3H]-pregnenolone as substrate incubated for 45 mins by scintillation proximity assay in presence of NADPH; set-up: species or system Adrenal gland
[12] = Volume of distribution at steady state in cynomolgus monkey plasma at 2 mg/kg, iv by LC-MS/MS analysis; assay type: ADME, organism-based, Macaca fascicularis; conditions: read-out: Vdss
Procedure, shortened: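 Cynomolgus monkeys were dosed intravenously. Plasma parameters are given as mean ± standard deviation.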

Compound: Cc1ccncc1-c1cccc2c1ncn2CC(F)(F)F
- bioavailability [1]: 97%
- Selectivity ratio [2]: 11
- IC50 [3]: > 7500 nM
- Selectivity ratio [4]: 10
- Tmax [5]: 1 h
- AUC [6]: 12.3 µM·h
- remaining at 10 min, 0.5 µM [7]: 90%
- Tmax [8]: 9.5 h
- IC50 [9]: 4 nM
- IC50 [10]: 20 nM
- IC50 [11]: 2 nM
- Vd [12]: 4.4 L/kg
